Activity calls are given as the source filed them. The calls are words filed in the database; no cut-off is given here.
Tests used:
[1] = target: Tyrosine-protein kinase ABL2 (Homo sapiens, UniProt P42684); assay: Inhibition of ABL2 (unknown origin)
[2] = target: G protein-coupled receptor kinase 3 (Homo sapiens, UniProt P35626); assay: Inhibition of ADRBK2 (unknown origin)
[3] = target: Tyrosine-protein kinase Fyn (Homo sapiens, UniProt P06241); assay: Inhibition of FYN (unknown origin)
[4] = target: MAP/microtubule affinity-regulating kinase 3 (Homo sapiens, UniProt P27448); assay: Inhibition of MARK3 (unknown origin)
[5] = Clearance in monkey at 1.35 mg/kg, iv administered as single dose; assay type: ADME, organism-based, Macaca mulatta; details: rhesus monkey, in vivo
[6] = Toxicity in wildtype mouse assessed as number of closed arm entries at 1200 ppm administered as rodent chow for 10 to 24 weeks by Elevated plus maze test (reference value: 11 to 33); details: in vivo, po, time 10-24 weeks
Mus musculus [7] = assay: Antialzheimer activity in 5XFAD mouse assessed as number of entries to center zone at 1200 ppm administered as rodent chow for 10 to 24 weeks by Open field test (reference value: 22 to 55); assay type: functional; details: route po, time 10-24 weeks
Mus musculus [8] = assay: Antialzheimer activity in 5XFAD mouse assessed as average plaque volume in thalamus at 1200 ppm administered as rodent chow starting from 1.5 months and measured after 7 months by Thio-S staining based confocal microscopic analysis (reference value: 2442.562 to 3332.739 microm3); assay type: functional; details: route po, time 5.5 months, 4015 h
Mus musculus [9] = assay: Antialzheimer activity in 5XFAD mouse assessed as amyloidbeta40 level in detergent soluble cortex fraction measured per microgram protein at 1200 ppm administered as rodent chow starting from 1.5 months and measured after 4 months by ELISA (reference value: 0 to 0.089 pg); assay type: functional; details: route po, time 2.5 months, 1825 h
Outline: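 PLX5622 at 1200 ppm in chow given to 5xFAD mice from 1.5 months to 4 or 7 months of age; cortex and thalamus homogenized in TPER (detergent-soluble), pellets re-homogenized in 70% formic acid and spun 100,000 g, 1 h, 4 °C (insoluble); protein by Bradford/Lowry; Aβ species measured by Meso Scale electrochemiluminescence immunoassay, normalized to protein; n = 7–8 per group at 7 months.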

[10] = Effect on Siglech gene expression in 5XFAD mouse hippocampus at 1200 ppm administered as rodent chow starting from 1.5 months and measured after 7 months by RNA-Seq analysis (reference value: 5.386 to 6.928 RPKM); assay type: functional; details: route po, time 5.5 months, 4015 h
[11] = Effect on Spi1 gene expression in wild type mouse cortex at 1200 ppm administered as rodent chow starting from 1.5 months and measured after 7 months by RNA-Seq analysis (reference value: 1.059 to 1.887 RPKM); assay type: functional; details: route po, time 5.5 months, 4015 h
[12] = Effect on Clec7a gene expression in 5XFAD mouse thalamus at 1200 ppm administered as rodent chow starting from 1.5 months and measured after 7 months by RNA-Seq analysis (reference value: 3.412 to 4.381 RPKM); assay type: functional; details: route po, time 5.5 months, 4015 h
Outline: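 WT and 5xFAD mice were treated with 1200 ppm PLX5622 chow or control chow from 1.5 to 7 months of age. Brains were microdissected into cortex, hippocampus and thalamus, and RNA was extracted from tissue powder. Whole-transcriptome RNA-Seq libraries were sequenced, with n = 4 per group per region (48 samples).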

[13] = Effect on Ctsz gene expression in wild type mouse cortex at 1200 ppm administered as rodent chow starting from 1.5 months and measured after 7 months by RNA-Seq analysis (reference value: 12.903 to 16.267 RPKM); assay type: functional; details: route po, time 5.5 months, 4015 h
[14] = Effect on Ctsz gene expression in wild type mouse hippocampus at 1200 ppm administered as rodent chow starting from 1.5 months and measured after 7 months by RNA-Seq analysis (reference value: 13.821 to 22.84 RPKM); assay type: functional; details: route po, time 5.5 months, 4015 h
[15] = Effect on Itgax gene expression in 5XFAD mouse hippocampus at 1200 ppm administered as rodent chow starting from 1.5 months and measured after 7 months by RNA-Seq analysis (reference value: 2.202 to 4.490 RPKM); assay type: functional; details: route po, time 5.5 months, 4015 h
Mus musculus [16] = assay: Prevention of Grn gene upregulation in 5XFAD mouse hippocampus at 1200 ppm administered as rodent chow starting from 1.5 months and measured after 7 months by Nanostring analysis; assay type: functional, tissue-based; details: route po, time 5.5 months
Mus musculus [17] = assay: Antialzheimer activity in 5XFAD mouse assessed as number of Iba1 positive cells per FOV in […] cortex at 1200 ppm administered as rodent chow starting from 1.5 months to 4 months followed by compound removal and measured after 1 months by immunolabelling based confocal microscopic analysis (reference value: 210 to 529); assay type: functional; details: route po, time 2.5 months, 1825 h
Outline: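 For the repopulation paradigm, 5xFAD mice ate 1200 ppm PLX5622 chow from 1.5 to 4 months of age. Inhibitor chow was then withdrawn, and brains were examined one month later. Sections were stained with Thio-S and immunolabeled for IBA1, then analysed by confocal microscopy in cortical regions.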

[18] = target: T1, Macrophage colony-stimulating factor 1 receptor (Mus musculus) (UniProt P09581); assay: In vivo inhibition of CSF1R in wildtype mouse assessed as number of GFAP positive cells per FOV at 1200 ppm administered as rodent chow starting from 1.5 months and measured after 4 months by immunolabeling based confocal microscopic analysis (reference value: 1 to 7); assay type: functional; details: route po, time 2.5 months
T1 sequence (whole entry): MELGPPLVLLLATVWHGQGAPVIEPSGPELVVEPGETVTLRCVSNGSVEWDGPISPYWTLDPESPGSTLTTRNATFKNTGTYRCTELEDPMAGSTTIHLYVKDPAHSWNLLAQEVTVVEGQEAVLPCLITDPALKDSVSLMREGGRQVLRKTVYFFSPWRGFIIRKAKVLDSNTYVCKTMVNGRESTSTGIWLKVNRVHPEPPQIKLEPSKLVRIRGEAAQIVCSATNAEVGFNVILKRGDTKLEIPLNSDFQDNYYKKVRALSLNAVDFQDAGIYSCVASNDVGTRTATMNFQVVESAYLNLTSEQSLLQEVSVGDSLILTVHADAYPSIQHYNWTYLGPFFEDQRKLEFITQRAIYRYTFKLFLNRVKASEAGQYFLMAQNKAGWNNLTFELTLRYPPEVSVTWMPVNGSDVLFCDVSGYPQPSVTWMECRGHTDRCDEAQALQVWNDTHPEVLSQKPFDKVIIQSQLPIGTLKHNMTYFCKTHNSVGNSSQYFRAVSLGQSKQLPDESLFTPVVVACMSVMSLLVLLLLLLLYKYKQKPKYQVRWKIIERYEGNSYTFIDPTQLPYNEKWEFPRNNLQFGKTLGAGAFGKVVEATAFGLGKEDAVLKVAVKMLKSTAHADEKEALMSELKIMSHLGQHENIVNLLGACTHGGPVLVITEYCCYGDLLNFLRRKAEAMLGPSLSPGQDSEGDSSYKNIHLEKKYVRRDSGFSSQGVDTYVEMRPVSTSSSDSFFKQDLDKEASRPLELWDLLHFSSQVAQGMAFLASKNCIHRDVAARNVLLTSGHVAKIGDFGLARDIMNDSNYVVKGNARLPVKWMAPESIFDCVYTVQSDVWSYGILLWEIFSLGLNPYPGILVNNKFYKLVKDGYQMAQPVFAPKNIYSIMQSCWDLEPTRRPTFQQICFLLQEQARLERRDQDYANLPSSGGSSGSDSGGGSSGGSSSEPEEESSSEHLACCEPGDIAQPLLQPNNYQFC

Tyrosine-protein kinase ABL2, sequence (P42684 whole entry): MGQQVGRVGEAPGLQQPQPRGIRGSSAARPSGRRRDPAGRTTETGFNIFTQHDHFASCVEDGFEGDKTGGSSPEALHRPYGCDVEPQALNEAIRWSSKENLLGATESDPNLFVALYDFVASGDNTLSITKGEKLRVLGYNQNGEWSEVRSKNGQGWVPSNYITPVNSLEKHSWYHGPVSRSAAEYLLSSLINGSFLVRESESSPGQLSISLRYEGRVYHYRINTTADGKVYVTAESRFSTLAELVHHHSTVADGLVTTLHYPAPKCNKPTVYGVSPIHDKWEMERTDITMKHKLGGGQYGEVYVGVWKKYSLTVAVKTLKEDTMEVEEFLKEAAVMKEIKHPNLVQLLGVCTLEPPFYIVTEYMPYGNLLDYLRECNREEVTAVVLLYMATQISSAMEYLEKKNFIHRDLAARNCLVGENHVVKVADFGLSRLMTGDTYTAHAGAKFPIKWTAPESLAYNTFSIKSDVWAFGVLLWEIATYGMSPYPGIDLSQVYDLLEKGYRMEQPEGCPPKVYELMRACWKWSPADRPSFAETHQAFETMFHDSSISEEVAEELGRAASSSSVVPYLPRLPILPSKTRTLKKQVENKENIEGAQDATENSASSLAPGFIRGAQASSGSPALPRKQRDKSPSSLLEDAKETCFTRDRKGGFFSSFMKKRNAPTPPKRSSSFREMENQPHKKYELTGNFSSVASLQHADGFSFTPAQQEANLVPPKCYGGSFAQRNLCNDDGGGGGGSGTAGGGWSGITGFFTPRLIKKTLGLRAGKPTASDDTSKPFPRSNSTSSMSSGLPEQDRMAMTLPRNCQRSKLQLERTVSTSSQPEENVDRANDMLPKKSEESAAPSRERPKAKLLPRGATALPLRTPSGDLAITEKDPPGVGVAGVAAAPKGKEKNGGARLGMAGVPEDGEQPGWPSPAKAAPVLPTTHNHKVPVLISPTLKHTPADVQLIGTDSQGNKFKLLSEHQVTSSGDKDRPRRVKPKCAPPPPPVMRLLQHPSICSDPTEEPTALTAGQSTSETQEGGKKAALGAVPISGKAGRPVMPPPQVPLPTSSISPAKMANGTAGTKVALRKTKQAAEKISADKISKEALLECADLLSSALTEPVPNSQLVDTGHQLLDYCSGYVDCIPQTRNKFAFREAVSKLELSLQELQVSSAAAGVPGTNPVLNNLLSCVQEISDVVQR
Tyrosine-protein kinase Fyn, sequence (P06241 whole entry): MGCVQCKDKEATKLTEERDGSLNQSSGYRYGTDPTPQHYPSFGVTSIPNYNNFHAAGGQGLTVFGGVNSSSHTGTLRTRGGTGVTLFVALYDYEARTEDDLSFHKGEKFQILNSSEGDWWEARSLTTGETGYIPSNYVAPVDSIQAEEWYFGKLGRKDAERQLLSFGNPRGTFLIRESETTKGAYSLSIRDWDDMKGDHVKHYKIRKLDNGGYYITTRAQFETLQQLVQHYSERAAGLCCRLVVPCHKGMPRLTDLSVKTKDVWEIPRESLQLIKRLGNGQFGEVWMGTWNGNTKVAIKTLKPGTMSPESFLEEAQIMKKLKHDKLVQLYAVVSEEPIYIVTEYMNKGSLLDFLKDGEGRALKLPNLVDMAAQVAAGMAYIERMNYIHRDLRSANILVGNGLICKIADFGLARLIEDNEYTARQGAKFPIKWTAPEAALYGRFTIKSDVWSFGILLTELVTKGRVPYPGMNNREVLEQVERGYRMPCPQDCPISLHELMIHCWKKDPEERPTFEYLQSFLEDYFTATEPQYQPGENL
MAP/microtubule affinity-regulating kinase 3, sequence (P27448 whole entry): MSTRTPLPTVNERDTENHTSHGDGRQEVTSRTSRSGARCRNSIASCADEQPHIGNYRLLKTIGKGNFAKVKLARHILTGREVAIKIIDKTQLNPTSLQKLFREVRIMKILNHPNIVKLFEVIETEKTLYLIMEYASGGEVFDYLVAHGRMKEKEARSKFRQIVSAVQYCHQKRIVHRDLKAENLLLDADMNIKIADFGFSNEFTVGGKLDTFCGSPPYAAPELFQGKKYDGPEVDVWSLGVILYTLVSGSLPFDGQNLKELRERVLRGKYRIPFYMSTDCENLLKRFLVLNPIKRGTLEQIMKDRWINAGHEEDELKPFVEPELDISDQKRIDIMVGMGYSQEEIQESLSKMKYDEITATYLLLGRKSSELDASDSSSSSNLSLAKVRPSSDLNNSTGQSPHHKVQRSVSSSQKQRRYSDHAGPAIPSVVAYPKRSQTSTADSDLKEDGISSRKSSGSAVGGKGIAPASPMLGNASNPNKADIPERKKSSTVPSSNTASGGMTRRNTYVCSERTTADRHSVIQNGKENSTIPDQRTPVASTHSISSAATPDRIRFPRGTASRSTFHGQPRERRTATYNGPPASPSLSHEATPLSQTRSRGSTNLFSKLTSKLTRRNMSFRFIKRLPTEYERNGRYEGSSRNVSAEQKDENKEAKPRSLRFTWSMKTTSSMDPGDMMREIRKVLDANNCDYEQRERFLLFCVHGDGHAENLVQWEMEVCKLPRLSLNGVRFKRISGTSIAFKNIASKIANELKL
G protein-coupled receptor kinase 3, sequence (P35626 whole entry): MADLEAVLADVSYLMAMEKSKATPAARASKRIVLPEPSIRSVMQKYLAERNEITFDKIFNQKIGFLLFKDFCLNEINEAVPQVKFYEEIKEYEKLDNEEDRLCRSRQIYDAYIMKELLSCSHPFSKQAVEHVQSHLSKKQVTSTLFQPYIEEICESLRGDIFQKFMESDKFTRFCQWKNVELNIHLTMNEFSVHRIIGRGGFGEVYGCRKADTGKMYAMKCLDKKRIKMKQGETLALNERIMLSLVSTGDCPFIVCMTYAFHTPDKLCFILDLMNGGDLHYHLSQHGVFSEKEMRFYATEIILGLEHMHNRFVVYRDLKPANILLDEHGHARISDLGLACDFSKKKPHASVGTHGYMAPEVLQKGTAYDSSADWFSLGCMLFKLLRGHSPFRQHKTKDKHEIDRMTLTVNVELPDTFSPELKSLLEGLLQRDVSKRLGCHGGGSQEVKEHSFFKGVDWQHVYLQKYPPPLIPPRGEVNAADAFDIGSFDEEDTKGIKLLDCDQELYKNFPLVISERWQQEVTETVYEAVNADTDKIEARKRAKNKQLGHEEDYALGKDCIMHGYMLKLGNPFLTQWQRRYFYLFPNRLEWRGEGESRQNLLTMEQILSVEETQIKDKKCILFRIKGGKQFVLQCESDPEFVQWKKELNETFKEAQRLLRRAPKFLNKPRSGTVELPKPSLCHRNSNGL

Compound: COc1ncc(F)cc1CNc1ccc(Cc2c[nH]c3ncc(C)cc23)c(F)n1 [PLX-5622]
- IC50 [1]: > 1000 nM
- IC50 [2]: > 1000 nM
- IC50 [3]: > 1000 nM
- IC50 [4]: > 1000 nM
- clearance [5]: 11 mL/min/kg
- Activity [6]: 14
- Activity (Mus musculus [7]): 7
- Activity (Mus musculus [8]): 1488.396 um3
- Activity (Mus musculus [9]): 0 pg
- Activity [10]: 0.195 RPKM
- Activity [11]: 0 RPKM
- Activity [12]: 0 RPKM
- Activity [13]: 11.205 RPKM
- Activity [14]: 14.33 RPKM
- Activity [15]: 0.155 RPKM
- Activity (Mus musculus [16]): Active
- Activity (Mus musculus [17]): 66
- Activity [18]: 4

Reference: ChEMBL document CHEMBL5649170, “Sustained microglial depletion with CSF1R inhibitor impairs parenchymal plaque development in an Alzheimer's disease model” (Nat Commun, 2019)
